# dFosB act-1: activators of delta FosB homodimer, primary screen, biochemical, fluorescence polarization, TAMRA-CDK5 oligo, single point; Protein FosB (Mus musculus), P13346; purified delta FosB; percent of positive-control signal above neutral wells; activation, % at 25 µM; 0.99% of 340,000 active; AID 493131, 2011;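 active = mean activation above about 17%, with every replicate also reaching it, limit read from the data, passing the limit was not always enough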
# SR-BI DiI inh: inhibitors of SR-BI mediated HDL lipid uptake, primary screen, ldlA[mSR-BI] cells, fluorescence, single point; Scavenger receptor class B member 1 (Mus musculus), Q61009; ldlA[mSR-BI] CHO cells, DiI-HDL uptake fluorescence, 3 h; inhibition, % at 12.5 µM; 0.96% of 320,000 active;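 active = mean replicate inhibition of at least 70% and a set share of replicates each scoring 70 or more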;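 also: 0% = median of neutral control wells and 100% = median of positive control wells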
# SR-BI uptake up: activators of SR-BI mediated DiI-HDL uptake, primary screen, ldlA[mSR-BI] CHO cells, DiI fluorescence | activation, % at 12.5 µM | 3 h; 100 = double the neutral-control signal | 0.096% of 320,000 active;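 active = mean replicate activation of at least 60% and every replicate at or above 60%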;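 also: 0% = median plate neutral-control signal and 100% = twice that signal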
#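 Test system: SR-BI-overexpressing, LDLR-lacking CHO cells; Also added: labelled HDL, 10 µg/mL; Measured by: bottom-read cell fluorescence after medium removal, ex 550/em 595 nm; Timing: 3 h uptake period with compound, 37 °C; Buffer or medium: F12, 0.5% BSA, 25 mM HEPES; Doses: single compound concentration, delivered by pin transfer.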
# RAD54 branch: inhibitors of human RAD54 branch migration, primary screen, biochemical, fluorescence, single point; RAD54 Holliday junction branch migration, FAM/BHQ fluorescence; 0.14% of 360,000 active; inhibition, % at 10.4 µM;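 active = mean normalized replicate activity at least 40 and at least half of replicates scoring 40 or more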;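 also: 0% = median of neutral control wells and 100% = median of positive control wells; inhibitors cause a drop in the FAM fluorescence signal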
# Target sequence (Q92698 whole entry, looked up): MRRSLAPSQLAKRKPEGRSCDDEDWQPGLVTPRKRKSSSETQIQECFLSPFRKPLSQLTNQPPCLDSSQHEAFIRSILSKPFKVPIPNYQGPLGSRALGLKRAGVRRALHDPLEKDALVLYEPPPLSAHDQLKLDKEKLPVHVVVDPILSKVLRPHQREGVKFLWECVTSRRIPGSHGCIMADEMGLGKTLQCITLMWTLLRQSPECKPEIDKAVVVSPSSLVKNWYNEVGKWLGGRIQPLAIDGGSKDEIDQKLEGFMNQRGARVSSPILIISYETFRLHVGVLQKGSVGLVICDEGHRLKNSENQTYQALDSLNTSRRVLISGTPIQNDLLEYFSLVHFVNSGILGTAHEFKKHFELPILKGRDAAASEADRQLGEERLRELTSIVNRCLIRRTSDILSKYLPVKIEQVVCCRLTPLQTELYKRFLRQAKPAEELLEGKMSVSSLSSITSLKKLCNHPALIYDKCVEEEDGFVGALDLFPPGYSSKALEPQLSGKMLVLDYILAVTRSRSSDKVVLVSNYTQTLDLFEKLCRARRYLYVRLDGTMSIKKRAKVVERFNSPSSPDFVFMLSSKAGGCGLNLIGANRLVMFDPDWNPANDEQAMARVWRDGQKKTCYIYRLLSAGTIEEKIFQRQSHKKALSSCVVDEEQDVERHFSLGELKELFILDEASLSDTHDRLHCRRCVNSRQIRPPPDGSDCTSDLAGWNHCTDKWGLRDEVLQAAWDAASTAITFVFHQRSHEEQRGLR
# S100A4 MyoIIA: inhibitors of S100A4-myosin IIA peptide binding, primary screen, biochemical, fluorescence polarization, TAMRA-MyoIIA peptide; inhibition, % at 10.7 µM; 0.14% of 360,000 active;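 active = mean inhibition of at least 70% across replicates, with every replicate also reaching that level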
#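 Assay system: human S100A4 monomer with TAMRA-labelled myosin IIA peptide / Buffer or medium: Calcium-containing HEPES buffer, pH 7.2 / Reagent: TAMRA-labelled myosin IIA heavy-chain peptide probe, 5 nM / Compound: one dose per compound / Timing: polarization read 5 min after assay mix addition, stable 5–60 min / Benchmarks: neutral control DMSO, positive control TFP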
# PvdQ inh: P. aeruginosa PvdQ acylase inhibitors, primary screen, biochemical, fluorescence, plate reader and imaging, single point | purified PvdQ acylase | 0.063% of 340,000 active | inhibition, % at 10 µM | PvdQ acylase [Pseudomonas aeruginosa LESB58]; in the data active = inhibition above about 30%, passing the limit was not always enough;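 also: 0% = vehicle neutral wells and 100% = reference inhibitor wells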
# dFosB act-2: activators of mouse delta FosB DNA binding, confirmation, biochemical, fluorescence polarization, TAMRA-CDK5 oligo, cherry-picked samples; shares compounds with dFosB act-1; purified delta FosB; normalised: neutral wells 0, positive control 100; activation, % at 24.9 µM; 2,400 tested, under 10 active;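 active = highest replicate activation at or above 34% and every replicate reaching that threshold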;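 also: higher polarization means more probe DNA bound by delta FosB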
# Numbers without * were called inactive; · = no result shown. Compounds with a hit are over-represented: about 1.6% of the library has one in this group of screens.
SMILES,dFosB act-1,SR-BI DiI inh,SR-BI uptake up,RAD54 branch,S100A4 MyoIIA,PvdQ inh,dFosB act-2
COC(=O)c1ccc(C(=O)Nc2ccc3c(c2)C(=O)NC3=O)cc1,85.8*,3.8,-3.8,5.4,-1.1,5.8,5.6
C/C(=N\NC(=O)CSc1nc2ccccc2o1)c1cccc(O)c1,24.8*,-5.0,5.0,-0.3,-11.7,8.2,3.6
CS(=O)(=O)N1[C@H](C#N)[C@@H](c2ccc(C#Cc3cccc(F)c3)cc2)[C@H]1CO,·,·,·,-4.1,-3.2,·,·
Cc1cccc(COc2ccc(/C=N/NC(=O)c3nnn(-c4nonc4N)c3COc3ccc(F)cc3)cc2)c1,27.5*,60.4,-60.4,10.1,2.3,-8.1,-1.9
Cc1ccc(C(=O)COC(=O)c2ccc3c(c2)C(=O)N(c2cccc4ncccc24)C3=O)cc1,49.4*,2.6,-2.6,·,6.9,2.3,4.9
Cc1ccc(S(=O)(=O)Nc2ccc3c(c2)CC(=O)N([C@H](C)CO)C[C@@H](C)[C@H](CN(C)Cc2ccc(-c4ccccc4)cc2)O3)cc1,28.0*,-10.2,10.2,-0.8,2.6,-3.4,1.9
COc1cccc2c1[C@@H]1CN(CCCCn3c(=O)[nH]c4c(sc5ncc(-c6ccccc6)nc54)c3=O)C[C@@H]1CO2,39.5*,54.8,-54.8,13.2,-5.1,-6.6,-0.4
CC(C)NC(=O)N(C)C[C@H]1Oc2ccc(NC(=O)Nc3ccc4c(c3)OCO4)cc2CC(=O)N([C@H](C)CO)C[C@H]1C,·,·,·,13.7,5.5,·,·
C[C@@H]1CCCCO[C@@H](CN(C)Cc2ccncc2)[C@H](C)CN([C@H](C)CO)C(=O)c2cc(NC(=O)Nc3cccc4ccccc34)ccc2O1,·,·,·,-2.9,-0.8,·,·
C[C@@H]1CN([C@@H](C)CO)C(=O)c2cccc(NC(=O)Nc3ccc(C(F)(F)F)cc3)c2O[C@H]1CN(C)C(=O)Nc1ccc(C(F)(F)F)cc1,·,·,·,0.2,-51.8,·,·
COc1cc(/C=N\NC(=O)c2ccc(-c3ccccc3)cc2)ccc1OCC(N)=O,66.4*,44.8,-44.8,4.4,-107.6,1.2,6.4
Oc1ccc(C[C@H]2CNC(=S)N2CC2CCCN2C[C@H](Cc2ccc(O)cc2)N2C[C@H](Cc3ccccc3)N(CC3CCCCCC3)C2=S)cc1 (stereo partly specified),71.9*,-67.9,67.9*,-0.8,-2.1,9.9,3.4
O=C(Nc1ccc2nn(-c3ccc(F)cc3)nc2c1)c1cccnc1,30.3*,36.8,-36.8,·,0.4,-4.8,2.3
CCOc1ccc(-c2nnn(CC(=O)Nc3cccc(OC)c3)n2)cc1OCC,19.0*,13.6,-13.6,5.2,·,1.8,-0.3
O=C(Nc1ccc(Oc2ncnc3cc(Cl)ccc23)nc1)Nc1cccc(C(F)(F)F)c1,39.7*,11.1,-11.1,7.4,1.6,-7.3,-4.4
CC(=O)c1sc(NC(=O)c2cccc(C)c2)nc1C,-26.1,45.7,-45.7,·,1.8,-14.6,·
O=c1[nH]c(-c2ccc3c(c2)OCO3)nc2c1sc(=S)n2-c1ccccc1,-6.1,2.3,-2.3,·,-1.1,-13.7,·
CC(=O)Nc1ccc(-n2nnnc2SCC(=O)Nc2cccc(NC(=O)c3ccco3)c2)cc1,33.0*,30.3,-30.3,·,-2.7,-7.4,8.2
C[C@@H]1CN([C@@H](C)CO)C(=O)c2cc(NC(=O)CCCN(C)C)ccc2O[C@@H](C)CCCCO[C@@H]1CN(C)S(=O)(=O)c1ccc(F)cc1,·,·,·,10.5,2.1,·,·
C=CCn1c(SCC(=O)Nc2ccccc2OC)nc2c([nH]c3ccccc32)c1=O,44.2*,7.7,-7.7,-15.7,-0.1,-10.2,0.0
Cc1cc2nc(C)n(CCCNC(=O)Nc3cccc4ccccc34)c2cc1C,53.2*,8.6,-8.6,·,·,-6.2,2.4
CC(=O)Nc1nc(-c2cc([N+](=O)[O-])cs2)cs1,29.4*,14.2,-14.2,·,2.1,4.9,-1.9
O=C(CC(NC(=O)c1ccccc1Cl)c1ccccc1)NCCc1ccc(Cl)cc1 (stereo unspecified),24.9*,13.3,-13.3,0.3,·,-7.5,-0.5
c1ccc(Nc2nc(-c3ccccc3)nc3ccccc23)cc1,-14.5,54.1,-54.1,-0.1,-1.1,8.0,·
CC(C)N1CCc2c(sc(NC(=O)c3ccco3)c2C(N)=O)C1,-11.8,7.6,-7.6,30.5,-2.0,7.5,·
SMILES,dFosB act-1,SR-BI DiI inh,SR-BI uptake up,RAD54 branch,S100A4 MyoIIA,PvdQ inh,dFosB act-2
Oc1c(Cl)cc(Cl)cc1/C=C/c1ccc2cccc(O)c2n1,-6.4,31.6,-31.6,·,-0.9,-8.3,·
CCN1CCN(CCNC(=O)c2ccc(/C=C3/Sc4ccccc4N(Cc4cccc(Cl)c4)C3=O)cc2)CC1,-413.3,·,·,·,-2.8,-2.8,·
COc1ccc2c3c(n(C)c2c1)[C@H](CO)N(C(=O)c1cccnc1)CC31CCN(C(=O)c2cccnc2)CC1,·,·,·,·,8.2,·,·
CCCC(=O)Nc1ccc2c(c1)C(=O)N(C)[C@H]1CC[C@@H](CC(=O)NCc3ccccc3Cl)O[C@H]1CO2,·,·,·,-2.8,-7.5,·,·
CC(C)CC#Cc1cnc2c(c1)C(=O)N([C@@H](C)CO)C[C@H](C)[C@H](CN(C)C(=O)c1cccnc1)O2,·,·,·,1.3,-2.3,·,·
O=C(COC(=O)c1n[nH]c(=O)c2ccccc12)NC1CCCCC1,50.4*,-18.3,18.3,4.3,1.5,-11.8,1.0
Cc1cc(C)cc(NC(=O)[C@H](NC(=O)[C@@H]2Cc3ccccc3CN2)c2ccccc2)c1,47.2*,-11.0,11.0,·,·,-5.4,1.3
O=C(CCNC(=O)c1ccccc1Cl)Nc1cc(C(F)(F)F)ccc1Cl,34.0*,9.8,-9.8,·,3.7,-1.0,5.6
CCN(CC(=O)Nc1ccc(NC(C)=O)cc1)C(=O)/C=C/c1cn(-c2ccccc2)nc1-c1ccc(F)cc1,21.0*,2.4,-2.4,·,2.0,-18.3,0.7
O=C1N/C(=N/N=C/c2ccco2)SC1Cc1ccccc1 (stereo unspecified),21.0*,-4.8,4.8,-10.0,9.8,-8.9,7.9
Cc1ccc(C(=O)Nc2c(N)nc(SCC(=O)Nc3cc(C)on3)[nH]c2=O)cc1,25.6*,1.5,-1.5,9.2,15.3,0.9,-6.8
O=C(CSc1nnnn1-c1ccc(Cl)cc1)NC(=O)Nc1ccc2c(c1)OCCO2,21.2*,-46.2,46.2,-8.1,·,-3.8,6.6
O=C(CCNC(=O)Cn1ccc2ccccc2c1=O)NCCc1ccc(Cl)cc1,33.2*,11.5,-11.5,-10.7,-9.7,-15.9,-6.6
Cc1nn(Cc2ccccc2)c(Cl)c1/C=C/C(=O)OC(C(=O)NC(N)=O)C(C)C (stereo unspecified),50.2*,-2.3,2.3,2.3,-2.6,-5.1,-1.4
C/C(=N\NC(=O)COc1ccccc1[N+](=O)[O-])c1cccc(NC(=O)c2ccncc2)c1,21.3*,80.7*,-80.7,-0.2,-6.3,-7.1,3.0

# Assay outcomes as filed in PubChem BioAssay.
